Measurements from different studies.
Compare with care: the assays were run in different laboratories.
Target: MAP/microtubule affinity-regulating kinase 4 (MARK4, Homo sapiens, UniProt Q96L34)
One construct used (Q96L34 1-752): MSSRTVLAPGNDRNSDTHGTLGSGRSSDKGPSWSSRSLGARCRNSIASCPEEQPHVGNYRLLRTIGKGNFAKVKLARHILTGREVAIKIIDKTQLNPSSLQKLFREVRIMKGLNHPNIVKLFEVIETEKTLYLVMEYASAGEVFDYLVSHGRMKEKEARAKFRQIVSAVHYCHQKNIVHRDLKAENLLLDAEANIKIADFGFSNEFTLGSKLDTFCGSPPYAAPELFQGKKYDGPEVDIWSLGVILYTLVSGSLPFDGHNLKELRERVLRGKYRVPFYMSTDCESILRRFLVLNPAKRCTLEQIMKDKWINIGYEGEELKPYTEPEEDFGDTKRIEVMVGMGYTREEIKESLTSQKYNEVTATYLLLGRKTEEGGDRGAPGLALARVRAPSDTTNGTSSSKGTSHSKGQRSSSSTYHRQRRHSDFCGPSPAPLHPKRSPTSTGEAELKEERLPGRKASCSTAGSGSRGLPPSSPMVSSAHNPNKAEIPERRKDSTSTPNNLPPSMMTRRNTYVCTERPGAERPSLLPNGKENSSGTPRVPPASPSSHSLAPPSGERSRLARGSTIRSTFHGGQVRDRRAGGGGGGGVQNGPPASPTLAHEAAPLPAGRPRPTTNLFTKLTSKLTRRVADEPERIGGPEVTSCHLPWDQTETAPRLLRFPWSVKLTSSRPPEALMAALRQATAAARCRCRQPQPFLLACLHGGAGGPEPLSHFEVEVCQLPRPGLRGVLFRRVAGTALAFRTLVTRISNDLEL

SMILES | effect on | technique | tested at | remaining binding
Cc1c(NC(=O)c2cc(C(N)=O)nc3cc(F)ccc23)c(C(F)(F)F)nn1Cc1ccc(C(C)(C)C)cc1 | cell-free assay | competition with immobilised ligand | 1 µM | 97%
F[C@@H]1CCN(c2nccc(-c3cnn4ncccc34)n2)C1 | binding | – | 1 µM | 100%
COc1cc(-c2cn(C3CCc4ccccc4N(CC(F)(F)F)C3=O)nn2)ccc1-n1ccc(C)n1 (centres unmarked) | cell-free assay | competition with immobilised ligand | 1 µM | 100%
Cc1cnn2ncc(-c3ccnc(N(C)C)n3)c2c1 | binding | – | 1 µM | 91%
COc1ncc2cc3ccccc3nc2c1C#N | cell-free assay | competition with immobilised ligand | 5 µM | 64%
CC(C)CC(=O)N1CCc2nc(-c3ccc(Br)cc3)nc(N(C)Cc3ccccc3)c2C1 | cell-free assay | competition with immobilised ligand | 0.1 µM | 100%
O=C(c1ccc(Nc2ncc(Cl)c(-c3ccc(Cl)s3)n2)cc1)N1CCC(N2CCCC2)CC1 | binding | competition with immobilised ligand | 1 µM | 23%
Nc1ncc2c(n1)-c1c([nH]c3ccc(C#CC4CC4)cc13)CCCC2 | binding | competition with immobilised ligand | 1 µM | 100%
O=C(NCCCN1CCOCC1)c1ccc(Nc2nccc(-c3cc4ccccc4s3)n2)cc1 | binding | competition with immobilised ligand | 1 µM | 60%
CN(CCCC(F)(F)F)c1nccc(-c2cnn3ncccc23)n1 | binding | – | 1 µM | 90%
COc1cnc(Nc2cccc(S(N)(=O)=O)c2)nc1N1CCN(c2ccccc2)CC1 | binding | competition with immobilised ligand | 1 µM | 86%
c1cnn2ncc(-c3ccnc(N4CCC45COC5)n3)c2c1 | binding | – | 1 µM | 84%
c1cncc(-c2cccc(Nc3nccc(NC4CCCCC4)n3)c2)c1 | binding | competition with immobilised ligand | 10 µM | 80%
Nc1c(C(=O)NCc2ccc(C(=O)NCCCC3CCCCC3)cc2)cnn1-c1ccccc1 | cell-free assay | competition with immobilised ligand | 0.1 µM | 76%
C[C@@H]1CCN(c2nccc(-c3cnn4ncccc34)n2)C1 | binding | – | 1 µM | 100%
O=C(Nc1c[nH]nc1C(=O)NC1CCNCC1)c1cc(F)cc(F)c1 | binding | competition with immobilised ligand | 1 µM | 100%
CC(=O)Nc1c(C(C)=O)c(=O)n(C)c2nc(-c3ccc(Cl)cc3Cl)c(-c3ccc(Cl)cc3)cc12 | cell-free assay | competition with immobilised ligand | 1 µM | 100%
O=C(NCCCN1CCOCC1)c1ccc(Nc2ncc(Cl)c(-c3ccc(Cl)s3)n2)cc1 | binding | competition with immobilised ligand | 1 µM | 24%
CN(c1nccc(-c2cnn3ncccc23)n1)C1CC1 | binding | – | 1 µM | 76%
O=C(O)c1cc(-c2ccc(C3CCNCC3)cc2)c2ccc(-c3ccc(C(F)(F)F)cc3)cc2c1 | cell-free assay | competition with immobilised ligand | 1 µM | 100%
